Compounds with a hit are over-represented: about 2.7% of the library has one in this group of screens.
CHO parental Ca = signal in parental CHO cells, OX1R antagonist counter-screen | inhibition, % at 5.6 µM | parental CHO-K1, ATP-induced calcium, Fluo-8 fluorescence | 0.63% of 330,000 active;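 active means inhibition above that plate's mean sample inhibition plus 3 SD, cut at about 26% in these data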;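 further: 0% = ATP-challenged DMSO wells and 100% = DMSO wells without ATP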
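Assay system – parental CHO cells · Reagent – ATP stimulus · Detection – intracellular calcium via Fluo-8 no-wash fluorescent dye · Evaluation – percent inhibition of ATP-evoked calcium rise, normalized to controls · Controls – ATP wells versus no-ATP DMSO wells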
OXTR potentiator = potentiators of human oxytocin receptor; CHO-OTR cells, Fluo-8 calcium fluorescence, potentiator mode; 0% = oxytocin EC15, 100% = EC100; activation, % at 3 µM; 0.061% of 320,000 active;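 active means activation above that plate's cutoff, the mean activation of tested compounds plus 3 SD, cut at about 6.6% in these data, passing the limit was not always enough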;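 further: 100% uses oxytocin at 75 nM as the full agonist control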
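Material: human OTR in CHO cells. Compound: 3.0 µM, one dose. Timing: compound 6 min at room temperature before oxytocin, 100 s read. Evaluation: % activation of max/min ratio relative to oxytocin controls. Replication: single well per compound, singlicate. Signal: Fluo-8 calcium dye fluorescence.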
OXTR ag = agonists of human oxytocin receptor; CHO-OTR cells, Fluo-8 calcium fluorescence; normalized: DMSO 0%, oxytocin 100%; 0.32% of 320,000 active; activation, % at 3 µM; AID 2435;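 active means activation above the mean of all tested compounds plus 3 SD, cutoff set per screening run, cut at about 20% in these data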;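 further: peak over basal fluorescence ratio from a 100 s FLIPR kinetic read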
V1aR counter = V1a receptor agonism, counter-screen for OXTR agonists | P37288 | CHO-V1R cells, Fluo-8 calcium fluorescence, agonist mode; 0% DMSO, 100% 3 nM vasopressin | activation, % at 3 µM | 0.25% of 320,000 active | AID 2797;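 active means activation above the mean activation of all tested compounds plus 3 SD, per screening run, cut at about 20% in these data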;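 further: signal is peak over basal fluorescence ratio across a 100 second FLIPR read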
OX1R antag-1 = blocks the human orexin 1 receptor. O43613. OX1R-expressing cells, FRET antagonist read-out. inhibition, % at 6.6 µM. 1.8% of 330,000 active. AID 485270; in the data active means inhibition mostly above about 38%, no sharp cut-off; inactive means mostly below about 40%;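 further: 0% = agonist challenge alone and 100% = reference antagonist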
Target sequence (O43613 whole entry, looked up): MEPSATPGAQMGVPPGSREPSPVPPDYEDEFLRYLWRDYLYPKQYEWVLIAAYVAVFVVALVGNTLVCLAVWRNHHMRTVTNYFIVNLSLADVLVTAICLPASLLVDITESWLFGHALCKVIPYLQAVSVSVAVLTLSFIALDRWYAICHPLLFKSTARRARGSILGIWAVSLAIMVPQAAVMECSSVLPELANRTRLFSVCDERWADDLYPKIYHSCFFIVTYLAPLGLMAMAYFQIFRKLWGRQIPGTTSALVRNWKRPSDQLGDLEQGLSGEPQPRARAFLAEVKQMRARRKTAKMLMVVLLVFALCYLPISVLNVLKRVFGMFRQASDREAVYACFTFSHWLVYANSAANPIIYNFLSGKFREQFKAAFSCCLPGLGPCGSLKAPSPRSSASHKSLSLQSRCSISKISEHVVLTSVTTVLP
OX1R antag-2 = human HCRTR1 antagonism; O43613; CHO/OX1R cells, Fluo-8 calcium fluorescence, orexin A; inhibition, % at 5 µM; 0.43% of 330,000 active; AID 434989;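 active means inhibition above its plate's threshold, mean inhibition of all tested compounds on the plate plus 3 SD, cut at about 37% in these data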;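 further: 0% = orexin A challenge wells and 100% = SB-334867-A antagonist wells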
Starred values were filed as active, the others as inactive.

SMILES	CHO parental Ca	OXTR potentiator	OXTR ag	V1aR counter	OX1R antag-1	OX1R antag-2
COc1ccc(C)cc1NC(=O)CCNS(=O)(=O)c1cccc2nonc12	-11	3	1	1	71*	-21
O=C(Nc1cccc(C(F)(F)F)c1)c1scc2c1OCCO2	43*	-22	-1	-1	15	-7
CC1(C)N([O-])c2cc([N+](=O)[O-])ccc2[N+]1=O	-1	-9	-1	0	53*	14
Cc1ccc(Br)cc1S(=O)(=O)N1CCN(c2ccccc2)CC1	36*	-20	-2	0	1	-21
Cc1cc(Cl)ccc1NC(=S)NCc1ccc(F)cc1	42*	-25	11	9	3	35
CCCCn1c(N)c(N(CC)C(=O)COc2ccc(C#N)cc2)c(=O)[nH]c1=O	2	-2	0	0	-2	1
COc1ccc(-c2noc(CSc3nnc(Cc4ccccc4)n3-c3cccc(C)c3)n2)cc1OC	-12	-8	-1	0	39*	3
CN(C)c1ccc(/C=C2\SC(=S)N(Nc3ncc(C(F)(F)F)cc3Cl)C2=O)cc1	76*	-5	72*	92*	8	100*
CC(=O)Nc1ccc(S(=O)(=O)NCC(=O)OCC(=O)N2CCN(c3ccccc3)CC2)cc1	-1	-4	1	0	7	0
O=C(COc1ncnc2cc([N+](=O)[O-])ccc12)NC1CCCCC1	9	-10	-1	-1	56*	-31
CCc1c2c(nc3ccc(OC(=O)N4CCC(N5CCCCC5)CC4)cc13)-c1cc3c(c(=O)n1C2)COC(=O)[C@]3(O)CC	-5	1	2	1	53*	-25
COc1ccc(-c2cc(C(=O)Nc3ccccc3SC)no2)cc1	-8	-5	0	-1	18	-12
CN1N=C2c3ccccc3CCC2C1c1ccc(Cl)cc1 (stereo unspecified)	0	-2	0	1	3	-3
Cc1cc(C)c2c(=O)n(CC(=O)Nc3cccc(F)c3)sc2n1	22	-6	8	12	17	6
Cc1cc(OCC(=O)OCC(=O)Nc2cc(S(=O)(=O)N3CCOCC3)ccc2Cl)ccc1Cl	-1	-10	15	12	3	11
Cc1ccc(S(=O)(=O)N(C)c2ccc(OC(=O)CN3C(=O)NC4(CCCC4)C3=O)cc2)cc1C	2	-15	2	8	15	-23
CC1CCN(c2ccc3nnc(CCC(=O)N4CCN(c5ccc(F)cc5)CC4)n3n2)CC1	-26	-12	-3	-1	15	-36
O=C(NCC(c1ccco1)N1CCOCC1)c1ccc([N+](=O)[O-])cc1 (stereo unspecified)	-9	0	1	2	67*	-4
O=C(O)c1cccc(N=C2NC(=O)C(CO)(CO)S2)c1	2	-1	2	0	8	-6
O=C(CCN=C1NS(=O)(=O)c2ccccc21)OCC(=O)c1ccc(F)cc1	-15	-5	2	4	12	10
CCCN=C(C)C1=C(O)c2ccccc2C1=O	-6	-4	-1	1	19	-5
COc1cccc(C(=O)NNc2c3ccccc3nc3ccccc23)c1	-7	-9	-2	-1	42*	-2
COc1cc(/C=C2/SC(=S)N(CC3CCCO3)C2=O)ccc1O (stereo unspecified)	24	-16	48*	32*	11	18
CCc1nnc(NS(=O)(=O)c2ccc(Nc3ccc([N+](=O)[O-])c4nonc34)cc2)s1	-9	-10	3	3	25	-6
CSc1cccc(NC(=O)CN(C)S(=O)(=O)c2ccccc2)c1	-14	-5	2	3	50*	7
SMILES	CHO parental Ca	OXTR potentiator	OXTR ag	V1aR counter	OX1R antag-1	OX1R antag-2
CCN(CC)c1ccc(C(=S)NCc2ccccc2)cc1	3	-8	-2	0	13	-25
CCOC(=O)C(C#N)(Cc1cc(OC)cc(OC)c1)Cc1cc(OC)cc(OC)c1	1	-9	0	1	14	-21
COc1cc(CCC(=O)Nc2nccs2)cc(OC)c1OC	-11	-10	0	1	6	-16
CSc1ccccc1NC(=O)C(=O)c1c[nH]c2ccccc12	-6	0	0	1	48*	-11
O=C(c1cc2cc([N+](=O)[O-])ccc2s1)N1CCOCC1	-6	-10	0	1	46*	-4
CCOC(=O)CSc1nc(N2CCOCC2)c2c(c1C#N)CC(C)(C)N(C)C2	-27	-18	0	1	46*	-31
NC(=O)c1cc(-c2ccccc2)nc(N2CCOCC2)n1	-4	-5	0	0	22	-10
Cc1ccc(S(=O)(=O)N2CCN(c3ccc(N4CCOCC4)nn3)CC2)cc1[N+](=O)[O-]	-23	-8	-2	-1	24	-8
CCCCN(CC)CCCNC(=O)C1CCN(c2ncnc3c2sc2cccc(F)c23)CC1	-15	-5	0	0	62*	-11
COc1cccc(/C=N/NC(=O)c2cc3c(OC)cccc3[nH]2)c1OC	-18	-4	1	1	67*	-5
CC1CCCC(NC(=O)Cn2c(Cl)nc3c2c(=O)n(C)c(=O)n3C)C1C (stereo unspecified)	-9	-8	1	1	14	-9
COc1ccc(C(=O)NC(=S)NNC(=O)c2ccncc2)cc1Br	1	1	3	4	6	-2
COc1cccc(CNc2cccc3cccnc23)c1O	13	-6	-2	-1	54*	-17
CN(C)c1ccc(/C=C/C(=O)c2ccccc2O)cc1	38*	-19	10	13	19	14
CC1=NNC(=O)/C1=C\c1cn(-c2ccccc2)nc1-c1ccc(Cl)cc1	37*	-7	3	1	5	53*
CSc1nnc(-c2cc(Br)ccc2N=Cc2c(C)[nH]n(-c3ccccc3)c2=O)c(=O)[nH]1	5	-1	0	-1	48*	-21
O=C(Cn1cnc2c(nnn2Cc2ccccc2F)c1=O)OCc1ccccc1	80*	-8	7	6	10	69*
COc1ccccc1OCC(=O)Nc1cccc(-c2nnc(-c3ccco3)o2)c1	-15	-15	-3	-1	46*	-18
O=C(O)Cc1csc2ccccc12	-10	2	0	1	-3	-7
